Measurements of several laboratories.
Each line is one published result; the experiments were not run side by side.
Cell line: MDA-MB-231
Observed: cell growth or viability

SMILES	technique	time	measurement	value
COc1ccc(NC(=O)Nc2ccc3c(c2)C=CCP(=O)(O)O3)cc1	MTT	72 h	Emax	50%
CC[C@H](C)[C@@H]([C@@H](CC(=O)N1CCC[C@H]1[C@H](OC)[C@@H](C)C(=O)N[C@H](C)[C@@H](O)c1ccccc1)OC)N(C)C(=O)[C@@H](NC(=O)[C@@H](NC)C(C)C)C(C)C	CCK-8	–	IC50	0.00828 µM
O=C1c2ccccc2-c2c3c(cc4ccnc1c24)OCO3	MTT	75 h	IC50	49 µM
CCOP1(=O)CC=Cc2cc(N)ccc2O1 (stereo not drawn)	MTT	72 h	Emax	10 to 15%
C=CCNC1=C2C[C@@H](C)C[C@H](OC)[C@H](O)[C@@H](C)/C=C(\C)[C@H](OC(N)=O)[C@@H](OC)/C=C\C=C(/C)C(=O)NC(=CC1=O)C2=O	–	72 h	IC50	19.5 µM
CC(C)=C[C@H]1C[C@H](C)[C@]2(CC[C@]3(C)C[C@H]4[C@H](C(=O)C[C@@]4(C)O)/C(C=O)=C\C[C@H]32)O1	–	–	IC50	0.0582 µM
[C-]#[O+].[C-]#[O+].[C-]#[O+].[C-]#[O+].[C-]#[O+].[C-]#[O+].[C-]#[O+].[C-]#[O+].[C-]#[O+].[C-]#[O+].[Mn].[Mn]	MTT	48 h	IC50	25.4 µM
N.N.[Cl][Pt][Cl]	MTT	–	IC50	> 100 µM
N.N.[Cl][Pt][Cl]	MTT	48 h	IC50	40.1 µM
CC[C@H](C)[C@@H]([C@@H](CC(=O)N1CCC[C@H]1[C@H](OC)[C@@H](C)C(=O)N[C@H](C)[C@@H](O)c1ccccc1)OC)N(C)C(=O)[C@@H](NC(=O)[C@H](C(C)C)N(C)C(=O)OCc1ccc(NC(=O)[C@H](CCCNC(N)=O)NC(=O)[C@@H](NC(=O)CCOCCOCCOCCOCCC(=O)N[C@@H]2CSSC[C@H](C(=O)O)NC(=O)CNC(=O)[C@@H](CCCNC(=N)N)NC(=O)CNC(=O)[C@@H](C(C)C)NC(=O)CNC(=O)[C@@H](C)NC(=O)[C@@H](CCCNC(=N)N)NC2=O)C(C)C)cc1)C(C)C	resazurin	24 h	IC50	0.12 µM
CC(=O)N[C@H]1[C@@H](O[C@@H]2O[C@H](C[C@@H](O)[C@H]3O[C@@H](n4ccc(=O)[nH]c4=O)[C@H](O)[C@@H]3O)[C@H](O)[C@H](O)[C@H]2NC(=O)/C=C/CCCCCCCCCC(C)C)O[C@H](CO)[C@@H](O)[C@@H]1O	WST-1	–	IC50	0.17 µM
COc1c(C)c2c(c(O)c1C/C=C(\C)CCC(=O)O)C(=O)OC2	–	–	IC50	1.2 µM
